ASAP1 inh: inhibitors of human ASAP1 ArfGAP activity, primary screen, biochemical, fluorescence polarization. actives 0.19% (n = 360,000). ASAP1-stimulated ARF1 GTP hydrolysis, GDP FP detection. inhibition, % at 16.5 µM. AID 624377, 2012; in the data active means inhibition above about 25%;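 further: 0% = vehicle with enzyme and substrate and 100% = no enzyme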
Target sequence (Q9ULH1 325-724 limits assumed): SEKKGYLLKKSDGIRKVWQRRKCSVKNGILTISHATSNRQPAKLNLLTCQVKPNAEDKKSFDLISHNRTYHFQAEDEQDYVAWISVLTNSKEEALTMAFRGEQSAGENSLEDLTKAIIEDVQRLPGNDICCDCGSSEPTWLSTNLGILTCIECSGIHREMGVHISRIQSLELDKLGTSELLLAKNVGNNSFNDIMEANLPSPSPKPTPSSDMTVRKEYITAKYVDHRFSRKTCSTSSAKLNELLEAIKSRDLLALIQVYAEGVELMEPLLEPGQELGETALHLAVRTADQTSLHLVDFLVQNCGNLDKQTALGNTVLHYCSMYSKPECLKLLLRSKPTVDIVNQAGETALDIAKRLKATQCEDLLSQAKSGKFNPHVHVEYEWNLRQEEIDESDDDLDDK
Calb FLC: C. albicans growth inhibition with fluconazole, primary screen, CaCi-2 strain, Alamar Blue fluorescence. C. albicans CaCi-2 + fluconazole, 48 h. AID 1979, 2009. actives 0.57% (n = 300,000). growth inhibition, % (no concentration beside the values);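 active means growth inhibition above about 58% in most replicates, limit read from the data, passing the limit was not always enough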;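 further: all wells also contain fluconazole at 8 µg/ml as a sub-toxic cotreatment; 0% = median of DMSO wells and 100% = median of geldanamycin control wells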
ARFGAP1 inhibitor: inhibitors of rat ARFGAP1 GAP activity, primary screen, biochemical, fluorescence polarization, GDP tracer; Arfgap1-stimulated ARF1 GTP hydrolysis, GDP FP detection; inhibition, % at 16.5 µM; actives 0.26% (n = 360,000);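 active means inhibition above a per-plate limit, mean inhibition of low control wells plus 3 SD, cut at about 25% in these data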;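 further: 0% = DMSO wells with enzyme and 100% = wells lacking Arfgap1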
Target sequence (Q62848 1-136 limits assumed): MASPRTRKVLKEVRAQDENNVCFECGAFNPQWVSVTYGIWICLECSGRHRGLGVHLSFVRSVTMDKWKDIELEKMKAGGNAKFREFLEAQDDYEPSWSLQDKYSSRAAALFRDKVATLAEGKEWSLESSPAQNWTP
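Assay system: purified rat His6-Arfgap1 residues 1-136 (GAP domain); Reagent: human Δ17 ARF1 bound to GTP; Dosing: 16.5 µM single point, 1.26% DMSO; Times: GTP hydrolysis reaction 2 h at 25 °C; Signal: FP, GDP Alexa 633 tracer displaced from anti-GDP antibody, 620/688 nm; Measure: % inhibition from polarization.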
PHOSPHO1 block: PubChem AID 1565; Phosphoethanolamine/phosphocholine phosphatase (Homo sapiens), Q8TCT1; recombinant PHOSPHO1, absorbance phosphatase assay; inhibition, % at 13.3 µM; actives 1.1% (n = 290,000); in the data active means inhibition above about 60%
VIM-2 inhibitor: VIM-2 metallo-beta-lactamase inhibitors, primary screen, biochemical, epi-absorbance readout, Pseudomonas aeruginosa enzyme. purified VIM-2, nitrocefin hydrolysis, epi-absorbance fluorescence. inhibition, % at 5.6 µM. actives 0.89% (n = 290,000). AID 1527, 2009;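 active means inhibition above the mean of all tested compounds plus 3 SD, cutoff set per screening run, cut at about 7.5% in these data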;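 further: red hydrolysis product quenches plate fluorescence so inhibitors raise well fluorescence; 0% = enzyme with DMSO and 100% = DMSO without enzyme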
IMP-1 inh: IMP-1 metallo-beta-lactamase inhibitors, primary screen, biochemical, epi-absorbance readout, Pseudomonas aeruginosa enzyme | metallo-beta-lactamase IMP-1 (Pseudomonas aeruginosa) | purified IMP-1, nitrocefin hydrolysis, epi-absorbance fluorescence | inhibition, % at 5.6 µM | actives 0.45% (n = 290,000);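 active means inhibition above the mean plus 3 SD of all compounds in the same screening run, cut at about 4.5% in these data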;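 further: 0% = IMP-1 with DMSO and 100% = DMSO wells lacking enzyme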
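System: Purified IMP-1 | Read-out basis: Percent enzyme inhibition | Controls: IMP-1 with DMSO as 0%, enzyme-free DMSO as 100% | Replicates: One well per compound | Doses: 5.6 µM nominal single concentration | Detection: Epi-absorbance fluorescence, 480 nm excitation, 530 nm emission | Incubation: 25 °C, 15 min preincubation, 25 min reaction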
An asterisk follows results filed as active; ? = inconclusive; / = not tested or not shown. Sampled rows, rich in hits. Any-hit rate of the full collection: about 2.6%.

SMILES	ASAP1 inh	Calb FLC	ARFGAP1 inhibitor	PHOSPHO1 block	VIM-2 inhibitor	IMP-1 inh
O=C(N/N=C/c1ccc(OC(=O)c2cccc(F)c2)cc1)c1cccnc1	-1.7	-20.2	2.2	18.4	1.1	4.6*
C#CCOCCOCCOCCNc1nc(N2CCN(C(=O)[C@H](Cc3ccc(O)cc3)n3cc([C@@H](N)CC(C)C)nn3)CC2)nc(N2CCN(C(=O)[C@H](Cc3ccc(O)cc3)n3cc([C@@H](N)CC(C)C)nn3)CC2)n1	/	14.0	/	21.9	2.0	12.9*
Cc1cc(NC(=O)CCc2c[nH]c3ccccc23)ccc1Nc1cccnc1	4.4	/	-3.3	/	/	/
CCn1c(SCC(=O)N2CCCC2)nc2c1c(=O)n(C)c(=O)n2C	-8.3	?	2.6	0.6	-2.2	-4.3
CCOC(=O)c1sc2nc(C)c3c(c2c1N)CC(C)(C)OC3	-5.5	1.9	6.0	-4.2	0.1	-1.1
CCCCNC(=O)c1cn(C)c2ccc(S(=O)(=O)N3CCCC3)cc2c1=O	-1.0	85.5*	20.9	43.7	-3.1	-2.1
COC(=O)CC#C[C@@H](C)[C@H](NS(=O)(=O)c1ccc(C)cc1)C(C)(C)C	1.1	/	-2.4	/	/	/
Cc1ccc(OCCCCn2cnc3ccccc32)c(C)c1	8.1	18.3	-1.9	17.9	-2.2	6.6*
Cn1c(COc2cccc3cccnc23)nnc1SCC(=O)O	-6.7	-2.9	-1.9	35.4	-3.2	-5.2
Cc1ccc(S(=O)(=O)N(C)C[C@@H]2OCc3cn(nn3)CCCC(=O)N([C@H](C)CO)C[C@H]2C)cc1	-0.6	/	-7.6	/	/	/
O=C(COC(=O)c1cccc(OC(F)F)c1)Nc1cc(S(=O)(=O)N2CCCC2)ccc1Cl	17.9	/	4.1	/	/	/
Fc1cccc(Nc2c3c(nc4ccccc24)CCC3)c1	0.2	-4.6	-4.0	28.4	4.4	-2.0
COc1cc(OC)cc(C(=O)NNC(=O)c2ccc3ccccc3n2)c1	-5.9	/	3.5	/	/	/
CCOC(=O)c1c[nH]c2c(C(=O)c3ccccc3)cc(Cl)cc2c1=O	7.6	-3.7	-9.6	/	7.7*	-3.3
CCc1nc2ccc(C(=O)Nc3cccc(OC)c3)cn2c1N(C)Cc1ccc(OC)cc1	-3.7	/	6.8	/	/	/
CNCc1ccccc1Sc1ccc(O)c(O)c1	5.9	106.6*	13.6	-5.0	-1.7	-3.4
COc1ccc(/C=C/C(=O)NC(=S)NNC(=O)Cc2cccs2)cc1OC	8.8	2.3	8.8	97.9*	-6.6	-3.0
O=C(NCc1ccco1)c1cnn2c(C(F)(F)F)cc(-c3ccccc3)nc12	-6.1	10.9	-10.2	14.3	1.3	-3.5
Cc1ccc(-n2c(-c3c(-c4ccccc4)noc3C)n[nH]c2=S)cc1	7.3	8.1	3.2	85.1*	-6.8	-0.7
Cc1ccc(/C=N/n2c(-c3ccncc3)n[nH]c2=S)cc1	4.6	?	8.8	90.8*	-0.3	0.3
O=C(CCN1C(=O)C2C3CCC(C3)C2C1=O)Nc1cccc(Cl)c1 (stereo unspecified)	5.4	5.5	-10.1	22.6	2.6	5.9*
C[C@@H]1COc2cccc(NCCO)c2S(=O)(=O)N1	1.1	/	2.2	/	/	/
CN(CCO)C(=O)c1ccc(-c2nn(C)c(=O)c3ccccc23)cc1	-0.9	-9.4	4.7	42.9	3.1	-2.8
Cc1cccc(/C=C2\Sc3ccc(C(=O)NCC4CCCO4)cc3N(C)C2=O)c1 (stereo unspecified)	0.0	53.5	6.5	16.9	-1.0	-4.3
O=C(Nc1ccc(Cl)cc1)OCc1cn(-c2ccccc2)nn1	-1.5	-3.9	-4.6	4.0	-3.4	7.5*
SMILES	ASAP1 inh	Calb FLC	ARFGAP1 inhibitor	PHOSPHO1 block	VIM-2 inhibitor	IMP-1 inh
O=C(CSc1nnc(C2CC2)n1Cc1ccccc1)c1cc2ccccc2o1	-12.9	4.6	-16.1	97.1*	7.2	-1.1
CCOC(=O)CC1(NC(=O)C2CCC(=O)N(Cc3ccccc3OC)C2)CCCCC1 (stereo unspecified)	4.1	-48.4	10.1	65.8*	-4.1	-3.9
Cc1cccc(N2CCN(C(=O)CCNS(=O)(=O)c3ccc4c(c3)oc(=O)n4C)CC2)c1C	-0.4	30.6	1.0	62.9*	-2.6	-1.1
COC(=O)[C@H](Cc1ccccc1)N[C@H](c1ccc(OC)cc1)[C@@H](O)Cc1ccccc1	8.1	/	2.6	/	/	/
COC(=O)CCN1CCN(S(=O)(=O)c2ccc3c(c2)OCCO3)CC1	11.6	/	14.6	/	/	/
CN1C(=O)[C@@]2(O[C@H]3C=CC=CN3C3=C2C(=O)CCC3)c2cccc(Br)c21	-9.1	/	-13.1	/	/	/
Cc1ccc(SCC(=O)Nc2cc([N+](=O)[O-])ccc2O)cc1	-8.6	86.7*	-14.7	40.8	-2.7	-2.5
Cc1ccc(C2CC(c3ccco3)n3ncnc3N2)cc1 (stereo unspecified)	5.3	7.5	6.2	-2.3	0.9	-3.8
COC(=O)c1ccc(CN2CCC(n3nccc3NC(=O)C3CCCC3)CC2)cc1	4.0	-10.2	-6.5	62.6*	-2.9	-4.3
O=C(NC1CCN(Cc2ccccc2)CC1)c1ccc(CS(=O)c2ccccc2Cl)o1 (stereo unspecified)	-2.9	/	-6.5	/	/	/
Cc1ccc(C(=O)Nc2nc3ccccc3c(=O)s2)cc1	-4.0	86.9*	20.0	8.6	-2.8	-2.0
CCC(C(=O)NC1CCCCCC1)n1nc(C)c2c(C)n(-c3ccccc3)nc2c1=O (stereo unspecified)	13.9	-4.8	5.0	64.7*	-2.4	-4.2
CCc1cc(-c2n[nH]c(=S)n2Cc2ccccc2)cs1	1.6	2.7	3.8	92.4*	-3.9	-6.4
CCCOc1cccc(C(=O)Nc2cccnc2)c1	13.3	110.2*	3.2	6.6	-5.1	-4.0
C[C@@H]1ON(C)[C@H]2C[C@H]3c4cc(N5CCCCC5)ccc4CCN3C[C@@H]12	5.2	/	3.0	/	/	/
COC(=O)C[C@@H]1C=C[C@H](NC(=O)Nc2ccc(F)cc2)[C@@H](CO)O1	-1.0	/	-1.6	/	/	/
CCOC(=O)CC1C(=O)NCCN1C(=O)c1c(Cl)cccc1Cl (stereo unspecified)	-5.4	92.4*	-1.9	-3.1	0.1	-0.8
COC(=O)CSc1nc2sc3c(c2c(=O)n1-c1ccc(OC)cc1)CCN(C)C3	3.8	-2.5	14.9	22.9	1.9	5.8*
COc1ccc(/C=C/c2cc(-c3ccc(C)cc3)o[n+]2C)cc1	-4.8	89.7*	-9.9	19.1	-0.4	-0.5
Cc1nn(C)c(Cl)c1C(=O)NCC(=O)O	4.3	-3.4	-3.3	-55.0	-0.3	-0.4
O=C1CSC(c2cccs2)N1c1nncs1 (stereo unspecified)	-16.1	/	4.5	/	/	/
